# Laboratory results published in ChEMBL document CHEMBL1144620, “Synthesis and biodistribution of new radiolabeled high-affinity choline transporter inhibitors [11C]hemicholinium-3 and [18F]hemicholinium-3” (Bioorg Med Chem Lett, 2007).
# Key:
# [1] = Biodistribution in L-Atrium of 9L-glioma bearing rat at 1 to 3 mCi, iv after 5 mins; assay type: ADME, organism-based; conditions: in vivo
# Method in brief: (§1)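 9L-glioma rats (200–300 g) given 1–3 mCi of [¹¹C]- or [¹⁸F]-labelled tracer iv by tail vein while consciously restrained. At 5 or 20 min they were decapitated under halothane anaesthesia. Tissues were excised and weighed, and decay-corrected radioactivity was counted by gamma counter. Values are %ID/g, averaged over three rats per time point.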
# 9L [2] = assay: Biodistribution in tumor of 9L-glioma bearing rat at 1 to 3 mCi, iv after 5 mins; assay type: ADME, organism-based; conditions: in vivo; method in brief: as §1
# [3] = Biodistribution in A-V-node of 9L-glioma bearing rat at 1 to 3 mCi, iv after 5 mins; assay type: ADME, organism-based; conditions: in vivo; method in brief: as §1
# [4] = Biodistribution in urine of 9L-glioma bearing rat at 1 to 3 mCi, iv after 5 mins; assay type: ADME, organism-based; conditions: in vivo
# Method in brief: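 In 9L-glioma rats injected iv (tail vein, conscious restraint) with 1–3 mCi of radiotracer, urine was drawn by syringe from the bladder at 5 or 20 min. Animals were killed by decapitation under halothane. Decay-corrected radioactivity was gamma-counted and expressed as percent of injected dose (%ID), averaged over three rats.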
# Brain [5] = assay: Biodistribution in brain of 9L-glioma bearing rat at 1 to 3 mCi, iv after 30 mins; assay type: ADME, organism-based; conditions: in vivo, 0.5 h
# Method in brief: (§2)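 At 30 min they were decapitated under halothane anaesthesia. Tissues were excised, weighed and gamma-counted with decay correction. Values are %ID/g, averaged over three rats.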
# [6] = Biodistribution in R-ventricle of 9L-glioma bearing rat at 1 to 3 mCi, iv after 30 mins; assay type: ADME, organism-based, Heart right ventricle; conditions: in vivo, 0.5 h; method in brief: as §2
# [7] = Biodistribution in L-Atrium of 9L-glioma bearing rat at 1 to 3 mCi, iv after 30 mins; assay type: ADME, organism-based, Left cardiac atrium; conditions: in vivo, 0.5 h; method in brief: as §2
# Lung [8] = assay: Biodistribution in lung of 9L-glioma bearing rat at 1 to 3 mCi, iv after 30 mins; assay type: ADME, organism-based; conditions: in vivo, 0.5 h; method in brief: as §2
# [9] = Biodistribution in L-ventricle of 9L-glioma bearing rat at 1 to 3 mCi, iv after 30 mins; assay type: ADME, organism-based, Heart left ventricle; conditions: in vivo, 0.5 h; method in brief: as §2
# Blood [10] = assay: Biodistribution in blood of 9L-glioma bearing rat at 1 to 3 mCi, iv after 30 mins; assay type: ADME, organism-based; conditions: in vivo, 0.5 h
# Method in brief: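 Blood was weighed and gamma-counted with decay correction, and results are expressed as %ID/g. Total blood activity assumed a blood mass of 7% of body mass. n = 3, mean.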
# Kidney [11] = assay: Biodistribution in kidney of 9L-glioma bearing rat at 1 to 3 mCi, iv after 30 mins; assay type: ADME, organism-based; conditions: in vivo, 0.5 h; method in brief: as §2
# [12] = Biodistribution in L-ventricle of 9L-glioma bearing rat at 1 to 3mCi, iv after 5 mins; assay type: ADME, organism-based, Heart left ventricle; conditions: in vivo; method in brief: as §1
# [13] = Biodistribution in urine of 9L-glioma bearing rat at 1 to 3 mCi, iv after 30 mins; assay type: ADME, organism-based; conditions: in vivo, 0.5 h
# Method in brief: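 At 30 min, urine was drawn from the bladder by syringe after decapitation under halothane. Radioactivity was gamma-counted with decay correction and expressed as % of injected dose. Mean of three rats.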
# Plasma [14] = assay: Biodistribution in plasma of 9L-glioma bearing rat at 1 to 3 mCi, iv after 30 mins; assay type: ADME, organism-based; conditions: in vivo, 0.5 h; method in brief: as §2
# Lung [15] = assay: Biodistribution in lung of 9L-glioma bearing rat at 1 to 3 mCi, iv after 5 mins; assay type: ADME, organism-based; conditions: in vivo; method in brief: as §1
# Septum [16] = assay: Biodistribution in septum of 9L-glioma bearing rat at 1 to 3mCi, iv after 5 mins; assay type: ADME, organism-based; conditions: in vivo; method in brief: as §1
# [17] = Biodistribution in skeletal muscle of 9L-glioma bearing rat at 1 to 3 mCi, iv after 30 mins; assay type: ADME, organism-based, Muscle tissue; conditions: in vivo, 0.5 h; method in brief: as §2
# Septum [18] = assay: Biodistribution in septum of 9L-glioma bearing rat at 1 to 3 mCi, iv after 30 mins; assay type: ADME, organism-based; conditions: in vivo, 0.5 h; method in brief: as §2
# [19] = Biodistribution in R-Atrium of 9L-glioma bearing rat at 1 to 3 mCi, iv after 30 mins; assay type: ADME, organism-based, Right cardiac atrium; conditions: in vivo, 0.5 h; method in brief: as §2
# Blood [20] = assay: Biodistribution in blood of 9L-glioma bearing rat at 1 to 3 mCi, iv after 5 mins; assay type: ADME, organism-based; conditions: in vivo; method in brief: as §1
# [21] = Biodistribution in skeletal muscle of 9L-glioma bearing rat at 1 to 3 mCi, iv after 5 mins; assay type: ADME, organism-based, Muscle tissue; conditions: in vivo; method in brief: as §1
# [22] = Biodistribution in R-Atrium of 9L-glioma bearing rat at 1 to 3 mCi, iv after 5 mins; assay type: ADME, organism-based, Right cardiac atrium; conditions: in vivo; method in brief: as §1
# Solar plexus [23] = assay: Biodistribution in solar plexus of 9L-glioma bearing rat at 1 to 3 mCi, iv after 30 mins; assay type: ADME, organism-based; conditions: in vivo, 0.5 h; method in brief: as §2
# Brain [24] = assay: Biodistribution in brain of 9L-glioma bearing rat at 1 to 3 mCi, iv after 5 mins; assay type: ADME, organism-based; conditions: in vivo; method in brief: as §1
# Solar plexus [25] = assay: Biodistribution in solar plexus of 9L-glioma bearing rat at 1 to 3 mCi, iv after 5 mins; assay type: ADME, organism-based; conditions: in vivo; method in brief: as §1
# Plasma [26] = assay: Biodistribution in plasma of 9L-glioma bearing rat at 1 to 3 mCi, iv after 5 mins; assay type: ADME, organism-based; conditions: in vivo; method in brief: as §1
# [27] = Ratio of biodistribution in tumor to muscle of 9L-glioma bearing rat at 1 to 3 mCi, iv after 30 mins; assay type: ADME, organism-based; conditions: in vivo, 0.5 h
# 9L [28] = assay: Biodistribution in tumor of 9L-glioma bearing rat at 1 to 3 mCi, iv after 30 mins; assay type: ADME, organism-based; conditions: in vivo, 0.5 h; method in brief: as §2
# Liver [29] = assay: Biodistribution in liver of 9L-glioma bearing rat at 1 to 3 mCi, iv after 5 mins; assay type: ADME, organism-based; conditions: in vivo; method in brief: as §1
# Kidney [30] = assay: Biodistribution in kidney of 9L-glioma bearing rat at 1 to 3 mCi, iv after 5 mins; assay type: ADME, organism-based; conditions: in vivo; method in brief: as §1
# [31] = Ratio of biodistribution in tumor to blood of 9L-glioma bearing rat at 1 to 3 mCi, iv after 30 mins; assay type: ADME, organism-based; conditions: tumour, 0.5 h
# [32] = Biodistribution in A-V-node of 9L-glioma bearing rat at 1 to 3 mCi, iv after 30 mins; assay type: ADME, organism-based; conditions: in vivo, 0.5 h; method in brief: as §2
# Liver [33] = assay: Biodistribution in liver of 9L-glioma bearing rat at 1 to 3 mCi, iv after 30 mins; assay type: ADME, organism-based; conditions: in vivo, 0.5 h; method in brief: as §2
# [34] = Biodistribution in R-ventricle of 9L-glioma bearing rat at 1 to 3 mCi, iv after 5 mins; assay type: ADME, organism-based, Heart right ventricle; conditions: in vivo; method in brief: as §1
compound,measurement,setting,value
C[N+]1(C)CCOC(O)(c2ccc(-c3ccc(C4(O)C[N+](C)(C[18F])CCO4)cc3)cc2)C1.O=S(=O)([O-])C(F)(F)F.[I-] (centres undefined),Drug uptake,[1],0.824 % ID/g
same,Drug uptake,9L [2],0.952 % ID/g
same,Drug uptake,[3],5.607 % ID/g
same,Drug uptake,[4],10.2 % dose
same,Drug uptake,Brain [5],0.03 % ID/g
same,Drug uptake,[6],0.243 % ID/g
same,Drug uptake,[7],0.767 % ID/g
same,Drug uptake,Lung [8],0.533 % ID/g
same,Drug uptake,[9],0.253 % ID/g
same,Drug uptake,Blood [10],0.378 % ID/g
same,Drug uptake,Kidney [11],5.935 % ID/g
same,Drug uptake,[12],0.438 % ID/g
same,Drug uptake,[13],27.6 % dose
same,Drug uptake,Plasma [14],1.272 % ID/g
same,Drug uptake,Lung [15],0.944 % ID/g
same,Drug uptake,Septum [16],0.53 % ID/g
same,Drug uptake,[17],0.123 % ID/g
same,Drug uptake,Septum [18],0.262 % ID/g
same,Drug uptake,[19],0.999 % ID/g
same,Drug uptake,Blood [20],1.467 % ID/g
same,Drug uptake,[21],0.194 % ID/g
same,Drug uptake,[22],2.023 % ID/g
same,Drug uptake,Solar plexus [23],1.009 % ID/g
same,Drug uptake,Brain [24],0.042 % ID/g
same,Drug uptake,Solar plexus [25],1.186 % ID/g
same,Drug uptake,Plasma [26],3.732 % ID/g
same,Ratio,[27],3.024
same,Drug uptake,9L [28],0.359 % ID/g
same,Drug uptake,Liver [29],1.228 % ID/g
same,Drug uptake,Kidney [30],8.676 % ID/g
same,Ratio,[31],0.978
same,Drug uptake,[32],0.6 % ID/g
same,Drug uptake,Liver [33],1.536 % ID/g
same,Drug uptake,[34],0.734 % ID/g
